Test results from ChEMBL document CHEMBL2040734, “Benzothiazoles: search for anticancer agents” (2012).

Legend:
Format in all cases: functional
[1] = test system: SN12C; assay: Growth inhibition of human SN12C cells after 48 hrs by sulforhodamine B assay; conditions: for CC50: read-out: LC50 (the source's name)
How it was run: (§1)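 Adherent NCI-60 lines were grown in RPMI 1640 with 5% FBS and 2 mM L-glutamine, plated at 5000–40,000 cells/well and preincubated 24 h. They were then exposed to five concentrations (0.01–100 µM, from a DMSO stock) for 48 h at 37 °C, 5% CO2. Cells were fixed with cold TCA (10% final, 60 min, 4 °C) and stained with 0.4% SRB. Dye was solubilized in 10 mM Tris base and A515 read. GI50 was derived from time-zero, control and treated absorbances.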

[2] = test system: SNB-75; assay: Cytotoxicity against human SNB75 cells assessed as cell growth at 0.01 uM after 48 hrs by sulforhodamine B assay; conditions: SNB-75, 48 h, read-out: Activity
[3] = test system: SK-MEL-28; assay: Cytotoxicity against human SK-MEL-28 cells assessed as cell growth at 0.1 uM after 48 hrs by sulforhodamine B assay; conditions: SK-MEL-28, 48 h, read-out: Activity
[4] = test system: HCT-116; assay: Cytotoxicity against human HCT116 cells assessed as cell growth at 10 '-5 M after 48 hrs by sulforhodamine B assay; conditions: HCT-116, 48 h, read-out: Activity
How it was run: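 Primary one-dose screen across the NCI 60-line panel at 10 µM. Cells were grown in RPMI 1640 with 5% FBS and 2 mM L-glutamine and held 24 h before drug. Drug was diluted from a DMSO concentrate. Exposure was 48 h at 37 °C, 5% CO2. Cells were fixed with TCA and stained with SRB, with absorbance read at 515 nm. Percent growth was calculated against time-zero and untreated control.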

[5] = test system: RXF 393; assay: Growth inhibition of human RXF393 cells after 48 hrs by sulforhodamine B assay; conditions: RXF 393, 48 h; how it was run: as §1
[6] = test system: Malme-3M; assay: Cytotoxicity against human MALME-3M cells assessed as cell growth at 10 uM after 48 hrs by sulforhodamine B assay; conditions: read-out: Activity
[7] = test system: SK-OV-3; assay: Cytotoxicity against human SKOV3 cells assessed as cell growth at 1 uM after 48 hrs by sulforhodamine B assay; conditions: SK-OV-3, 48 h, read-out: Activity
[8] = test system: MOLT-4; assay: Cytotoxicity against human MOLT4 cells assessed as cell growth at 0.1 uM after 48 hrs by sulforhodamine B assay; conditions: MOLT-4, 48 h, read-out: Activity
[9] = test system: UACC-62; assay: Cytotoxicity against human UACC62 cells assessed as cell growth at 100 uM after 48 hrs by sulforhodamine B assay; conditions: UACC-62, 48 h, read-out: Activity
[10] = test system: SF-295; assay: Cytotoxicity against human SF295 cells assessed as cell growth at 100 uM after 48 hrs by sulforhodamine B assay; conditions: SF-295, 48 h, read-out: Activity
[11] = test system: SNB-75; assay: Growth inhibition of human SNB75 cells after 48 hrs by sulforhodamine B assay; conditions: SNB-75, 48 h; how it was run: as §1
[12] = test system: DU-145; assay: Cytotoxicity against human DU145 cells assessed as cell growth at 10 uM after 48 hrs by sulforhodamine B assay; conditions: DU-145, 48 h, read-out: Activity
How it was run: (§2)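 Five-dose NCI panel run at 0.01, 0.1, 1, 10 and 100 µM. Cells were in RPMI 1640 with 5% FBS and 2 mM L-glutamine, seeded at 5000–40,000 cells/well and pre-incubated 24 h. Drug was diluted from a DMSO stock into medium with 50 µg/ml gentamicin. Exposure was 48 h at 37 °C, 5% CO2. Cells were fixed with cold TCA and stained with 0.4% SRB, read at 515 nm. Percent growth came from time-zero, control and test absorbances.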

[13] = test system: RXF 393; assay: Cytotoxicity against human RXF393 cells assessed as cell growth at 0.1 uM after 48 hrs by sulforhodamine B assay; conditions: RXF 393, 48 h, read-out: Activity
[14] = test system: 786-0; assay: Cytotoxicity against human 786-0 cells assessed as cell growth at 0.01 uM after 48 hrs by sulforhodamine B assay; conditions: 786-0, 48 h, read-out: Activity
How it was run: (§3)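 NCI-60 five-dose screen. Cells were grown in RPMI 1640 with 5% FBS and 2 mM L-glutamine and preincubated 24 h. Compound (DMSO stock) was tested at 0.01, 0.1, 1, 10 and 100 µM for 48 h at 37 °C. Cells were fixed in situ with cold TCA (final 10%) and stained with 0.4% SRB. A515 was read, and percent growth was calculated against time-zero and control plates.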

[15] = test system: UACC-62; assay: Cytotoxicity against human UACC62 cells assessed as cell growth at 0.01 uM after 48 hrs by sulforhodamine B assay; conditions: UACC-62, 48 h, read-out: Activity
[16] = test system: NCI-H522; assay: Cytotoxicity against human NCI-H522 cells assessed as cell growth at 10 uM after 48 hrs by sulforhodamine B assay; conditions: NCI-H522, 48 h, read-out: Activity
[17] = test system: SF-539; assay: Cytotoxicity against human SF539 cells assessed as cell growth at 0.01 uM after 48 hrs by sulforhodamine B assay; conditions: SF-539, 48 h, read-out: Activity
[18] = test system: COLO 205; assay: Cytotoxicity against human COLO205 cells assessed as cell growth at 100 uM after 48 hrs by sulforhodamine B assay; conditions: COLO 205, 48 h, read-out: Activity; how it was run: as §3
[19] = test system: Malme-3M; assay: Cytotoxicity against human MALME-3M cells assessed as cell growth at 0.1 uM after 48 hrs by sulforhodamine B assay; conditions: read-out: Activity
[20] = test system: OVCAR-8; assay: Cytotoxicity against human OVCAR8 cells assessed as cell growth at 100 uM after 48 hrs by sulforhodamine B assay; conditions: OVCAR-8, 48 h, read-out: Activity
[21] = test system: 786-0; assay: Cytotoxicity against human 786-0 cells assessed as cell growth at 100 uM after 48 hrs by sulforhodamine B assay; conditions: 786-0, 48 h, read-out: Activity; how it was run: as §3
[22] = test system: SR; assay: Cytotoxicity against human SR cells assessed as cell growth at 100 uM after 48 hrs by sulforhodamine B assay; conditions: read-out: Activity
[23] = test system: 786-0; assay: Cytotoxicity against human 786-0 cells assessed as cell growth at 0.1 uM after 48 hrs by sulforhodamine B assay; conditions: 786-0, 48 h, read-out: Activity; how it was run: as §3
[24] = test system: EKVX; assay: Cytotoxicity against human EKVX cells assessed as cell growth at 1 uM after 48 hrs by sulforhodamine B assay; conditions: read-out: Activity; how it was run: as §2
[25] = test system: NCI-H460; assay: Cytotoxicity against human NCI-H460 cells assessed as cell growth at 0.01 uM after 48 hrs by sulforhodamine B assay; conditions: NCI-H460, 48 h, read-out: Activity
[26] = test system: MCF7; assay: Growth inhibition of human MCF7 cells after 48 hrs by sulforhodamine B assay; conditions: MCF7, 48 h; for CC50: read-out: LC50 (the source's name); how it was run: as §1
[27] = test system: SW-620; assay: Cytotoxicity against human SW620 cells assessed as cell growth at 1 uM after 48 hrs by sulforhodamine B assay; conditions: SW-620, 48 h, read-out: Activity
[28] = test system: SF-295; assay: Cytotoxicity against human SF295 cells assessed as cell growth at 0.01 uM after 48 hrs by sulforhodamine B assay; conditions: SF-295, 48 h, read-out: Activity
[29] = test system: SK-MEL-28; assay: Growth inhibition of human SK-MEL-28 cells after 48 hrs by sulforhodamine B assay; conditions: SK-MEL-28, 48 h; how it was run: as §1

| SMILES | TGI [1] | CC50 [1] | growth at 0.01 µM [2] | growth at 0.1 µM [3] | growth at 10 µM [4] | GI50 [5] | TGI [5] | growth at 10 µM [6] | growth at 1 µM [7] | growth at 0.1 µM [8] | growth at 100 µM [9] | growth at 100 µM [10] | GI50 [11] | LC50 [11] | growth at 10 µM [12] | growth at 0.1 µM [13] | growth at 0.01 µM [14] | growth at 0.01 µM [15] | growth at 10 µM [16] | growth at 0.01 µM [17] | other results |
| --- | --- | --- | --- | --- | --- | --- | --- | --- | --- | --- | --- | --- | --- | --- | --- | --- | --- | --- | --- | --- | --- |
| Cc1ccc2nc(Nc3c(C)cccc3C)sc2c1 | > 100000 nM | > 100000 nM | 80% | 92% | 19.4% | 1200 nM | > 100000 nM | 45% | 91% | 111% | 37% | 14% | 1260 nM | > 100000 nM | 75% | 85% | 97% | 92% | 28% | 99% | CC50 ([5]; read-out: LC50 (the source's name)): > 100000 nM; TGI [11]: > 100000 nM; growth at 100 µM [18]: 64%; growth at 0.1 µM [19]: 103%; growth at 100 µM [20]: 45%; growth at 100 µM [21]: 60%; growth at 100 µM [22]: 22%; growth at 0.1 µM [23]: 97%; growth at 1 µM [24]: 62%; growth at 0.01 µM [25]: 102%; GI50 [26]: 1200 nM; TGI [26]: > 100000 nM; CC50 [26]: > 100000 nM; growth at 1 µM [27]: 49%; growth at 0.01 µM [28]: 91%; LC50 [29]: > 100000 nM; TGI [29]: > 100000 nM |
| Clc1cccc(Cl)c1Nc1nc2cccc(Cl)c2s1 | 2120 nM | 4850 nM | 82% | 94% | -87.1% | 676 nM | 2410 nM | -84% | 86% | 109% | -94% | -51% | 791 nM | > 100000 nM | -96% | 73% | 106% | 94% | -71% | 97% | GI50 [1]: 772 nM; growth at 100 µM [18]: -52%; growth at 0.1 µM [19]: 90%; growth at 100 µM [20]: -35%; growth at 100 µM [21]: -90%; growth at 100 µM [22]: -32%; growth at 0.1 µM [23]: 94%; growth at 1 µM [24]: 15%; growth at 0.01 µM [25]: 102%; GI50 [26]: 811 nM; TGI [26]: 2240 nM; CC50 [26]: 5370 nM; growth at 1 µM [27]: 69%; growth at 0.01 µM [28]: 93%; GI50 [29]: 1460 nM; LC50 [29]: 6020 nM; TGI [29]: 2960 nM |
